High-throughput results as filed in PubChem.
PAX8 inh HTS: inhibitors of PAX8-driven TPO luciferase reporter, primary screen, RMG-I cells, single concentration; 360,000 tested, 1.2% active; inhibition, % at 12.6 µM; SteadyGlo, 24 h;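 active = mean replicate inhibition at least 60% with every replicate also reaching 60%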;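 also: luciferase light reporting Pax8 driven TPO promoter activity; plate controls were median of neutral control wells for no effect and mitoxantrone controls for full effect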
FGF22 binding: binders of human FGF22 protein, primary screen, FGF22 synaptogenesis inhibitor project, biophysical, thermal shift, single point; recombinant FGF22 thermal shift, SYPRO orange fluorescence; percent of sucrose octasulfate shift, DMSO zero; activity (Tm shift, normalised), % at 9.99 µM; 340,000 tested, 1.5% active; AID 651658, 2012;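 active = mean Tm shift, scaled 0 neutral to 100 positive control, at about 1.3% or above, every replicate too, limit read from the data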
Target sequence (Q9HCT0 whole entry, looked up): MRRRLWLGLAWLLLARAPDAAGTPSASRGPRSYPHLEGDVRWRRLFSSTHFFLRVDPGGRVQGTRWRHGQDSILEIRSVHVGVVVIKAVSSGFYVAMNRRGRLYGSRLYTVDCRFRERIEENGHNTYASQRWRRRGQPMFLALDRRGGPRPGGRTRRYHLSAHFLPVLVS
FN deposit inh: inhibitors of fibronectin matrix deposition, primary screen, AH1F cells, Alexa488-fibronectin fluorescence, plate reader | AH1F fibroblasts, overnight | inhibition, % at 12.6 µM | 350,000 tested, 0.086% active;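 active = mean inhibition across replicates of 30% or more, regardless of how many single replicates reach that level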;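 also: positive control wells lacked labelled fibronectin entirely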
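material = AH1F fibroblast monolayer depositing Alexa488-labelled fibronectin into matrix | amount = 10000 AH1F cells/well | buffer or medium = DMEM plus 2% serum, read in PBS | incubation = 1 h cell adhesion before compound, then overnight fibronectin incubation | detection = fluorescence at 485 nm excitation, 525 nm emission | evaluation = percent inhibition as loss of matrix-bound fibronectin fluorescence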
EWS-Fli block: EWS/Fli-driven NR0B1 reporter inhibitors, primary screen, A673 cells, NR0B1 luciferase, luminescence, MLPCN library; viability-normalised; inhibition, % at 12.6 µM; 350,000 tested, 0.67% active;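 active = mean inhibition of at least 50% after viability correction, with every replicate also passing that limit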;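 also: firefly luciferase signal divided by Alamar Blue viability fluorescence both relative to DMSO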
Env fusion inh: inhibitors of HIV-1 Env-driven cell-cell fusion, primary screen, HeLa-JRFL effector, CEM21 target cells, luciferase | 360,000 tested, 1.1% active | AID 651610, 2012 | inhibition, % at 12.3 µM;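 active = mean replicate inhibition score of at least 50 and every replicate individually at or above 50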;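 also: 0% = plate neutral controls and 100% = maraviroc near 300 nM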
PGC1a acetyl inh: inhibitors of PGC1a acetylation signal, primary screen, cell-based, U2OS, AlphaScreen, inhibitor mode; AlphaScreen anti-acetyl-lysine; with virally co-expressed GCN5 acetyltransferase; AID 651687, 2012; inhibition, % at 15.6 µM; 350,000 tested, 0.17% active;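 active = every replicate shows inhibition of at least 40%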;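 also: 0% = neutral control wells and 100% = positive control wells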
* marks the source's active call; other numbers are inactive results; i = inactive; nt = not tested or not shown; ! = repeats disagree; [ ] = remark or other dose. Hits are enriched below; roughly 3.1% of the tested compounds scored in any of these assays.

SMILES	PAX8 inh HTS	FGF22 binding	FN deposit inh	EWS-Fli block	Env fusion inh	PGC1a acetyl inh
Cc1nn(Cc2c(F)c(F)c(F)c(F)c2F)c(C)c1NC(=O)c1ccc(COc2ccccc2Cl)cc1	nt	nt	-11	nt	41	14
Nn1cnnc1N/N=C\c1ccc(-c2ccccc2[N+](=O)[O-])o1	92*	-1	1	-8	18	-7
CC=Cc1ccc2n(c1=O)C[C@@H]1[C@@H](CO)[C@H](C(=O)N3CCCCC3)[C@H]2N1Cc1ccccn1 (mixture of isomers)	-9	0	nt	-9	-4[16.7 µM]	nt
O=C(Oc1c(Br)cc([N+](=O)[O-])cc1Br)c1cccnc1	-12	44*	4	2	6	11
Cc1cc(O)c(-c2cc(C(=O)Nc3ccc(S(=O)(=O)N4CCOCC4)cc3)[nH]n2)cc1C	73*	nt	-2	nt	-35	-7
CN=c1scc(-c2cccs2)n1/N=C/c1ccc(O)c(O)c1O	33	43*	-15	26	-253	nt
CCN(C(=O)CSc1nc2ccc([N+](=O)[O-])cc2s1)c1c(N)n(Cc2ccccc2)c(=O)[nH]c1=O	11	0	-3	7	nt	-2
CCN(CC(=O)Nc1c(F)cccc1F)C(=O)CCCOc1ccc(OC)cc1	-8	0	2	0	3	-1
C[C@H](CO)N1C[C@H](C)[C@@H](CN(C)C(=O)NC2CCCC2)Oc2cc(C#Cc3ccc(F)cc3)ccc2S1(=O)=O	nt	-1	4	12	13[16.7 µM]	14
CSc1ncnc2c1ncn2CCCN[C@H](C)c1cccc2ccccc12	-23	0	-6	5	58*	3
C[C@@H]1CN([C@H](C)CO)S(=O)(=O)c2ccc(-c3cncnc3)cc2O[C@@H]1CN(C)C(=O)c1ccc2c(c1)OCO2	nt	0	-4	-5	2[16.7 µM]	-12
CCC(=O)N[C@H]1CC[C@@H](CCNS(=O)(=O)c2ccc(Cl)cc2)O[C@H]1CO	2	0	nt	1	i	-2
C[C@H]1CCCCO[C@@H](CN(C)Cc2ccc3c(c2)OCO3)[C@@H](C)CN([C@@H](C)CO)C(=O)c2cc(NC(=O)C3CCCCC3)ccc2O1	3	0	nt	8	-82[16.7 µM]	nt
CC1(C)C(=O)OC(c2cccn2-c2ccc([N+](=O)[O-])cc2)C(C)(C)C1=O (centres undefined)	-4	nt	7	nt	6	nt
O=c1[nH]ncc(N/N=C\c2cccnc2)c1Cl	-6	0	-2	-3	26	nt
Cc1cccc(C)c1OCCNC(=O)C(=O)NCc1ccco1	7	0	7	56*	-5	nt
Cc1ccccc1[C@H](NC1c2ccccc2C=Cc2ccccc21)P(=O)(c1ccccc1)c1ccccc1	50	0	10	13	86*	nt
COc1ccc(NC(=O)Nc2ccc3c(c2)C(=O)N([C@@H](C)CO)C[C@@H](C)[C@@H](CN(C)C(=O)CCC(F)(F)F)OCCCC[C@@H](C)O3)cc1	8	0	nt	-3	22[16.7 µM]	6
CNC[C@H]1Oc2c(NC(=O)Nc3ccc(C(F)(F)F)cc3)cccc2C(=O)N([C@@H](C)CO)C[C@H]1C	-26	0	8	22	63*[16.7 µM]	-3
COc1ccc(CN=Cc2c(C(F)(F)F)[nH][nH]c2=O)cc1	nt	nt	nt	nt	nt	5
COc1ccc(S(=O)(=O)N2CCCCN3[C@H](C2)[C@@H](c2ccc(C#CC(C)C)cc2)[C@@H]3CO)cc1	91*	-1	nt	11	nt	-8
CCc1nnc(NC(=O)CS(=O)(=O)Cc2ccccc2)s1	-10	1.5*	2	-7	-17	-13
CCCNC(=O)[C@H]1[C@H](CO)[C@H]2Cn3c(ccc(/C=C/c4ccccc4)c3=O)[C@@H]1N2C(C)=O	5	0	nt	0	nt	nt
CN(CC(=O)Nc1ccccc1C(F)(F)F)C(=O)COc1ncnc2sccc12	5	0	-1	4	22	nt
C[C@@H]1CCCCO[C@@H](CN(C)S(=O)(=O)c2ccc(Cl)cc2)[C@H](C)CN([C@H](C)CO)C(=O)c2cc(NC(=O)NC3CCCCC3)ccc2O1	24	-1	nt	-30	17[16.7 µM]	4
SMILES	PAX8 inh HTS	FGF22 binding	FN deposit inh	EWS-Fli block	Env fusion inh	PGC1a acetyl inh
Cc1noc(C)c1S(=O)(=O)Nc1ccc2c(c1)C(=O)N([C@H](C)CO)C[C@@H](C)[C@H](CN(C)C(=O)Nc1ccc(C(F)(F)F)cc1)OCCCC[C@@H](C)O2	87*	0	nt	12	-52[16.7 µM]	6
CC(C)(C)[S@@](=O)N1Cc2cc(C(=O)NCCc3ccncc3)nc(-c3cccc(-c4ccncc4)c3)c2[C@H]1CCO	4	0	-11	12	14[16.7 µM]	7
Oc1ccc(C[C@H]2CNC(=S)N2CC2CCCN2C[C@H](Cc2ccccc2)N2C[C@H](Cc3ccc(O)cc3)N(CCc3ccccc3)C2=S)cc1 (some centres undefined)	91*	0	1	19	-25	-19
CC(=O)Nc1ccc(S(=O)(=O)Nc2ccc(Cl)cn2)cc1	-5	0	-4	-2	-34	8
COc1cccc2c1C(=O)c1c(O)c3c(c(O)c1C2=O)C[C@](O)(C(C)=O)C[C@H]3O[C@@H]1C[C@@H](N)[C@@H](O)[C@@H](C)O1	112*	0	6	45	-293	nt
O=C(C[C@@H]1C=C[C@@H](NC(=O)C2CC2)[C@H](CO)O1)NCC1CC1	-16	0	nt	-5	-14[16.7 µM]	-1
O=C(Nc1nc2c(s1)CCCC2)c1ccc(S(=O)(=O)N2CCCc3ccccc32)cc1	21	nt	nt	nt	64*	-5
